The list is not random: actives were taken first. Their share in the collection is about 2.8%.
TNAP act hi DEA: increases human TNAP activity under high phosphate acceptor concentration. P05186. 200,000 tested, under 10 active. activation factor at 20 µM. AID 1136. purified TNAP, CDP-star luminescence, 1 M DEA, 30 min; stronger effect = higher value; 0 = EDTA background, 1 = DMSO-only activity;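 active means activation factor at least 2 at 20 µM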
Target sequence (P05186 whole entry, looked up): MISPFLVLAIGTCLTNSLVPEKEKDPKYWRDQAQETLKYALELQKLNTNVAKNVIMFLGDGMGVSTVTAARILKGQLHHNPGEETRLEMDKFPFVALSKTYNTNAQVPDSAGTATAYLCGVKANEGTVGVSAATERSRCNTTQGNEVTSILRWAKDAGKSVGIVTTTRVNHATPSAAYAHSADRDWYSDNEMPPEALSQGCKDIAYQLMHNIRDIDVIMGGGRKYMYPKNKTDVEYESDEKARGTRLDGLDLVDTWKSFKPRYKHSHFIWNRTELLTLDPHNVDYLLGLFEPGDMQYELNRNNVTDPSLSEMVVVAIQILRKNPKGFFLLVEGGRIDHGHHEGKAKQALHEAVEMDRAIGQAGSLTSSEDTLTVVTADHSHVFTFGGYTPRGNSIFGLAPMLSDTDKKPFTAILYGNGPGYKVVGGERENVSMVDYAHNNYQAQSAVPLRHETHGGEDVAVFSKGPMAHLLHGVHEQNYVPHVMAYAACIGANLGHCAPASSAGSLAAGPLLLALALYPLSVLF
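Assay system: human TNAP; Input: enzyme diluted 1/800 final; Reagent: CDP-star luminogenic substrate at 100 µM final; Timing: 30 min, room temperature; Signal: luminescence; Evaluation: TNAP activation factor scaled between EDTA and DMSO control wells.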
TNAP inh hiacc: inhibitors of human TNAP at high phosphate acceptor concentration; P05186; purified TNAP, CDP-star luminescence, 1 M DEA; 0.03% of 200,000 active; AID 1135; inhibition, % at 20 µM;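 active means over 50% inhibition of tissue-nonspecific alkaline phosphatase at 20 µM in the single-dose screen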;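 further: plate controls were DMSO wells for no effect and EDTA-quenched wells as full inhibition for full effect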
TNAP inh no acc: inhibitors of human TNAP without phosphate acceptor; P05186; purified TNAP, CDP-star luminescence, 30 min; inhibition, % at 20 µM; 0.26% of 200,000 active;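 active means tissue-nonspecific alkaline phosphatase inhibition above about 50% at 20 µM in the single-dose screen, limit read from the data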;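 further: 0% = DMSO negative control and 100% = EDTA positive control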
Yeast growth inh: reduces growth of yeast BB579 in restrictive medium; S. cerevisiae BB579 growth, OD615, 48 h; inhibition, % at 10 µM; 0.51% of 140,000 active;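 active means inhibition above a set limit, 3 SD over the mean compound inhibition, cut at about 44% in these data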
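Test system: Saccharomyces cerevisiae DeaD strain BB579, replicative lifespan model yeast | Buffer or medium: Restrictive CSMM-D medium | Doses: One dose, 10 µM compound with 0.25% DMSO | Incubation: 48 h exposure, 30 °C | Detection: Culture absorbance at 615 nm | Control set: Amphotericin B at 10 µg/mL as positive control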
RAM inhibit: inhibitors of the yeast RAM network; S. cerevisiae dse1pr::URA3 reporter, 5-FOA growth OD615, 2 d; analog-sensitive cbk1-as2 kinase mutant strain; inhibition, % at 50 µM; 1.8% of 190,000 active;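 active means inhibition above a set limit, 3 SD over mean compound inhibition, cut at about 8.4% in these data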;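 further: 0% = DMSO-only wells with no growth and 100% = 10 µM 1-NA-PP1 full growth; inhibition rescues growth on 5-FOA so higher OD means more RAM inhibition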
Yeast life ext: yeast lifespan extension; S. cerevisiae growth with nicotinamide, OD615; deaD strain in restrictive glucose medium; inhibition of the nicotinamide effect, % at 10 µM; 0.68% of 130,000 active; AID 775;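 active means inhibition above a set limit, placed 3 SD over the median of all compounds, cut at about 26% in these data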;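 further: 0% = nicotinamide-treated wells and 100% = cells grown without nicotinamide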
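Assay system: engineered S. cerevisiae DeaD replicative-lifespan strain, galactose-grown log-phase cells; medium: restrictive CSMM-D dextrose medium; also added: nicotinamide, 1.5 mM, co-present with compound; schedule: 48 h compound exposure at 30 °C, humidified; detection: absorbance at 615 nm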
RAM efflux-def: RAM network inhibition, efflux-deficient strain | shares compounds with RAM inhibit | S. cerevisiae efflux-deficient reporter strain, 5-FOA growth OD615, 2 days | max inhibition, % | 1,200 tested, under 10 active; call rule not given here;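 further: plate controls were vehicle for no effect and reference inhibitor for full effect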
* marks the source's active call; other numbers are inactive results; . = no result given.

SMILES	TNAP act hi DEA	TNAP inh hiacc	TNAP inh no acc	Yeast growth inh	RAM inhibit	Yeast life ext	RAM efflux-def
COc1ccc(-n2nc(C(=O)Nc3ccc(OC)c(OC)c3)c3c4ccccc4n(C)c3c2=O)cc1	1.1	-5	-13	-82	13*	-2	5
CCOC(=O)C(C)(C)Sc1nc2c(cnn2-c2ccc(Cl)cc2)c(=O)[nH]1	1	-2	-4	-103	14*	4	3
CC(C)C[C@H](NC(=O)c1nc[nH]c1C(=O)NCc1ccccc1)C(=O)OCc1ccccc1	1.1	-6	-15	.	14*	.	8
CCC(Br)C(=O)Nc1ccc(OC)cc1 (stereo unspecified)	1	-2	-14	.	2	.	.
CC(C)c1ccc(/C=C(\c2nc3ccccc3[nH]2)S(=O)(=O)c2ccccc2)cc1	1	-3	-6	-47	19*	6	3
Cc1ccc(S(=O)(=O)Oc2ccc(/C=N/N=C3/NC(=O)C(CC(=O)O)S3)cc2)cc1 (stereo unspecified)	1	-1	-3	.	.	.	.
CCN(CC)S(=O)(=O)c1cc(C(=O)NCCN2CCOCC2)ccc1Cl	1	-2	-11	.	0	.	.
COc1ccc(N=C2C(=O)N3c4c(cccc42)C(C)=CC3(C)C)cc1	0.9	6	7	-20	0	9	.
Cc1ccc(CS/C(Nc2ccccc2C)=C(\C#N)C(=O)NCc2ccco2)c(C)c1	1	-3	-8	-16	13*	-2	6
CCCCCCOC(=O)C(C#N)c1nc2ccccc2nc1N1CCCCC1 (stereo unspecified)	0.9	8	6	-43	24*	23	9
CC(=O)c1ccc(N(C(=O)CS(=O)CC(=O)Nc2ccc(F)cc2)C(C(=O)NC2CCCCC2)c2cccs2)cc1 (stereo unspecified)	1	-1	-5	-35	18*	17	2
COc1ccc(/C=C/C(=O)c2ccc(OC)cc2OC)c(OC)c1	1	0	-2	.	14*	.	2
N#Cc1nc(Cc2cccc3ccccc23)oc1N1CCCCC1	1	-2	-1	-26	12*	1	3
CCCC1S/C(=N/N=C/c2ccc(C)cc2)N(Cc2ccc(OC)cc2)C1=O (stereo unspecified)	1	-3	-15	-51	12*	9	5
CCn1c(SCC(=O)Nc2nc3ccccc3s2)nc2c(c1=O)SC(C)C2 (stereo unspecified)	1	0	-5	0	1	-8	.
Cn1nc(C(F)(F)F)c(/C=N/OC(=O)c2ccccc2)c1SCc1ccc(Cl)cc1	1	-5	7	-42	12*	-4	4
CCOC(=O)C1=NN(c2ccccc2C)C2=NC(C)=C(C(=O)OC)C(c3cccc(OC)c3)N12 (stereo unspecified)	1	0	1	-27	23*	9	3
Cc1ccc(NC(=O)CSc2nc(-c3ccco3)cc(C(F)(F)F)n2)cc1C	1	-3	-9	-25	4	.	.
C=CCNC(=O)CCC(=O)NNc1nc2ccccc2c2nc(-c3ccccc3)nn12	1	-3	-154	.	2	.	.
Cc1ccc(-c2nnc(Oc3cccc(C)c3)c3ccccc23)cc1	1	-2	-16	-18	2	1	.
CCCc1nn(C)c(C(=O)Nc2ccc(Cl)cc2)c1Cl	1	2	-8	-7	3	0	.
Cn1nc(C(F)(F)F)c(/C=N/OCc2c(Cl)cccc2Cl)c1Cl	1	1	6	-11	0	-6	.
CC(=O)Nc1ccc(S(=O)(=O)N2CCN(c3ccccn3)CC2)cc1	1	-2	-10	-55	0	-4	.
O=C(COC(=O)CCCNC(=O)c1ccc(Cl)cc1)Nc1cc(Cl)c(Cl)cc1Cl	1	-4	-3	-29	42*	4	2
C=CCSc1nc2ccccc2c2nc(-c3ccccc3)nn12	1	-1	-3	-10	13*	-7	2
Cc1nc2ccccc2nc(C)c1=NO	1	0	0	-26	0	6	.
O=C(Nc1c(C(=O)NCc2ccco2)cnn1-c1ccccc1)c1ccc(F)cc1	1	-1	-1	-9	0	3	.

Source: PubChem BioAssay (several laboratories)
